ChEMBL document CHEMBL3813688, “Synthesis, antitumor activity and mechanism of action of novel 1,3-thiazole derivatives containing hydrazide-hydrazone and carboxamide moiety” (Bioorg Med Chem Lett, 2016)
Converted amounts (≈) assume the structure as drawn.

Experiments:
[1] = Cytotoxicity against human BCG823 cells assessed as cell growth inhibition after 72 hrs by MTT assay; type: functional, cell-based; conditions: BCG823, 72 h
Outline: (§1)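 MTT growth assay in human cancer lines (MCF-7, HepG2, BGC-823, HeLa, A549), 72 h after treatment; 5-fluorouracil as reference. IC50 (μg/mL) taken as concentration giving 50% growth inhibition versus untreated control.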

MCF7 [2] = assay: Cytotoxicity against human MCF7 cells assessed as cell growth inhibition at 20 ug/ml after 72 hrs by MTT assay; type: functional; conditions: MCF7, 72 h, read-out: GI
[3] = tested on: MCF-7, HepG2, BGC-823, HeLa, A549 cancer cell lines (Homo sapiens); assay: Cytotoxicity against human MCF-7, HepG2, BGC-823, HeLa and A549 cells assessed as cell growth inhibition at 20 ug/ml after 72 hrs by MTT assay; conditions: read-out: GI
HeLa [4] = assay: Cytotoxicity against human HeLa cells assessed as cell growth inhibition at 20 ug/ml after 72 hrs by MTT assay; type: functional; conditions: read-out: GI
HepG2 [5] = assay: Cytotoxicity against human HepG2 cells assessed as cell growth inhibition after 72 hrs by MTT assay; type: functional, cell-based; conditions: HepG2, 72 h; outline: as §1
A549 [6] = assay: Cytotoxicity against human A549 cells assessed as cell growth inhibition at 20 ug/ml after 72 hrs by MTT assay; type: functional; conditions: A549, 72 h, read-out: GI
A549 [7] = assay: Cytotoxicity against human A549 cells assessed as cell growth inhibition after 72 hrs by MTT assay; type: functional, cell-based; conditions: A549, 72 h; outline: as §1
MCF7 [8] = assay: Cytotoxicity against human MCF7 cells assessed as cell growth inhibition after 72 hrs by MTT assay; type: functional, cell-based; conditions: MCF7, 72 h; outline: as §1
HepG2 [9] = assay: Cytotoxicity against human HepG2 cells assessed as cell growth inhibition at 20 ug/ml after 72 hrs by MTT assay; type: functional; conditions: HepG2, 72 h, read-out: GI
HeLa [10] = assay: Cytotoxicity against human HeLa cells assessed as cell growth inhibition after 72 hrs by MTT assay; type: functional, cell-based; outline: as §1
[11] = Cytotoxicity against human BCG823 cells assessed as cell growth inhibition at 20 ug/ml after 72 hrs by MTT assay; type: functional; conditions: BCG823, 72 h, read-out: GI
[12] = Cytotoxicity against human HL7702 cells assessed as cell growth inhibition after 72 hrs by MTT assay; type: cell-based; conditions: L02, 72 h

| Structure (SMILES) | IC50 [1] [µg/mL] | inhibition of growth at 20 µg/mL (MCF7 [2]) [%] | inhibition at 72 h, 20 ug/ml [3] [%] | inhibition of growth at 20 µg/mL (HeLa [4]) [%] | IC50 (HepG2 [5]) [µg/mL] | inhibition of growth at 20 µg/mL (A549 [6]) [%] | IC50 (A549 [7]) [µg/mL] | IC50 (MCF7 [8]) [µg/mL] | inhibition of growth at 20 µg/mL (HepG2 [9]) [%] | IC50 (HeLa [10]) [µg/mL] | inhibition of growth at 20 µg/mL [11] [%] | IC50 [12] [µg/mL] |
| --- | --- | --- | --- | --- | --- | --- | --- | --- | --- | --- | --- | --- |
| CNc1nc(C(F)(F)F)c(C(=O)N/N=C/c2cccc(C(F)(F)F)c2)s1 | > 100 | < 30 | < 30 | < 30 | > 100 | < 30 | > 100 | > 100 | < 30 | > 100 | < 30 | – |
| CNc1nc(C(F)(F)F)c(C(=O)N/N=C/c2ccccc2C(F)(F)F)s1 | > 100 | < 30 | < 30 | < 30 | > 100 | < 30 | > 100 | > 100 | < 30 | > 100 | < 30 | – |
| CNc1nc(C(F)(F)F)c(C(=O)N/N=C/c2cc(C(F)(F)F)cc(C(F)(F)F)c2)s1 | > 100 | < 30 | < 30 | < 30 | > 100 | < 30 | > 100 | > 100 | < 30 | > 100 | < 30 | – |
| CN(C(=O)NC(=O)c1ccc(F)c(F)c1)c1nc(C(F)(F)F)c(C(=O)N/N=C/c2cc(C(F)(F)F)cc(C(F)(F)F)c2)s1 | 3.51 (≈ 5.42 µM) | – | – | – | 5.47 (≈ 8.45 µM) | – | 5.47 (≈ 8.45 µM) | 2.61 (≈ 4.03 µM) | – | 4.45 (≈ 6.87 µM) | – | 20.1 (≈ 31 µM) |
| CNc1nc(C)c(C(=O)N/N=C/c2ccc(C(F)(F)F)cc2)s1 | > 100 | < 30 | < 30 | < 30 | > 100 | < 30 | > 100 | > 100 | < 30 | > 100 | < 30 | – |
| O=c1[nH]cc(F)c(=O)[nH]1 [FLUOROURACIL] | 10.9 (≈ 83.7 µM) | – | – | – | – | – | 10.5 (≈ 80.7 µM) | 10.8 (≈ 83 µM) | – | 10.7 (≈ 82.4 µM) | – | 14.5 (≈ 112 µM) |
| CNc1nc(C)c(C(=O)N/N=C/c2ccccc2C(F)(F)F)s1 | > 100 | < 30 | < 30 | < 30 | > 100 | < 30 | > 100 | > 100 | < 30 | > 100 | < 30 | – |
| CN(C(=O)NC(=O)c1ccc(F)c(F)c1)c1nc(C(F)(F)F)c(C(=O)N/N=C/c2cccc(C(F)(F)F)c2)s1 | 4.46 (≈ 7.7 µM) | – | – | – | 5.6 (≈ 9.66 µM) | – | 6.52 (≈ 11.3 µM) | 4.15 (≈ 7.16 µM) | – | 4.21 (≈ 7.27 µM) | – | 23.5 (≈ 40.5 µM) |
| CNc1nc(C(F)(F)F)c(C(=O)N/N=C/c2ccc(C(F)(F)F)cc2)s1 | > 100 | < 30 | < 30 | < 30 | > 100 | < 30 | > 100 | > 100 | < 30 | > 100 | < 30 | – |
| CNc1nc(C)c(C(=O)N/N=C/c2cc(C(F)(F)F)cc(C(F)(F)F)c2)s1 | > 100 | < 30 | < 30 | < 30 | > 100 | < 30 | > 100 | > 100 | < 30 | > 100 | < 30 | – |
| CNc1nc(C)c(C(=O)N/N=C/c2cccc(C(F)(F)F)c2)s1 | > 100 | < 30 | < 30 | < 30 | > 100 | < 30 | > 100 | > 100 | < 30 | > 100 | < 30 | – |
